Reference: the RNAGym collection of RNA variant scans (doi:10.1038/s41586-018-0170-7)

B1: tRNA (parent)
chain: GUUCCGUUGGCGUAAUGGUAACGCGUCUCCCUCCUAAGGAGAAGACUGCGGGUUCGAGUCCCGUACGGAACG

Variants of: B1
Test: yeast fitness, log relative to wild type (ln ratio); higher = fitter; tRNA-Arg(CCU), competitive growth, 37 C, 1 M NaCl
Summary of the method: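 Two independent transformations put a combinatorial tRNA-Arg(CCU) variant library on a HIS3 centromeric plasmid into BY4742 lacking the chromosomal gene. Pools were grown in SC-HIS at 30 °C for 4 generations, then in SC-HIS 1M NaCl at 37 °C for ~6.5 generations (~26.5 h), with three outputs taken per input. Fitness compares a genotype's generations with the wild type's as a natural log ratio. Those generations are OD-scaled log2 output/input frequencies, inverse-variance weighted across replicates, from 125 bp paired-end Illumina counts.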

First: G1A G6A
Second: G1A G6U C27U A43C C46U A70G
The “yeast fitness (ln)” value of the first is higher: -0.0503 for the first, -0.385 for the second.

Going from U2C A43C C46U A69G A70G to G1A U2C C27U C66U A70U C71U, the “yeast fitness (ln)” value falls from -0.0147 to -0.256.

Compared with U2C G6U A43C C46U A70U, U2C C27U A43C C46U C66U A69G C71U is lower in “yeast fitness (ln)” value: -0.061 for the first, -0.281 for the second.

Going from U2C G6U A43C C46U A69G A70G to G1A U2G G6A C27U A43C A69G A70G, the “yeast fitness (ln)” value falls from -0.3 to -0.341.

First: G1A G6A A43C A70G
Second: C27U A43C C46U C66A A70G C71U
The “yeast fitness (ln)” value of the first is lower: -0.12 for the first, -0.101 for the second.

Compared with U2G G6U C27U A43C C46U A69G, G1A U2G C27U A43C C46U C66U A70G is higher in “yeast fitness (ln)” value: -0.199 for the first, -0.172 for the second.

Going from G1A U2C G6U C46U A70G to G6U C27U A43C A70U C71U, the “yeast fitness (ln)” value falls from -0.239 to -0.445.

Going from U2C A70G to G1A U2C C27U A43C C46U C66U A69G A70G, the “yeast fitness (ln)” value falls from 0.00112 to -0.112.

Going from G6A C27U A43C A70G C71U to A43C C46U C66A A69G A70U, the “yeast fitness (ln)” value rises from -0.304 to -0.0398.

First: U2C A43C C66U A70U
Second: C27U A43C C66U
The “yeast fitness (ln)” value of the first is higher: -0.0776 for the first, -0.216 for the second.

Going from G1A G6U C66U A69G A70U to U2C G6U A43C C46U C66A C71U, the “yeast fitness (ln)” value rises from -0.284 to -0.077.

First: U2C C46U
Second: U2G G6U C27U C46U C66A A70U
The “yeast fitness (ln)” value of the first is higher: 0.0244 for the first, -0.0141 for the second.

First: C27U A43C C46U C66U A69G C71U
Second: G6A A43C C46U C66A A69G A70U
The “yeast fitness (ln)” value of the first is lower: -0.361 for the first, -0.317 for the second.

Going from U2C C46U C66A A69G A70G to G6A C27U A43C C46U C66U C71U, the “yeast fitness (ln)” value falls from -0.0391 to -0.464.

Compared with G1A U2C G6U C27U A43C C71U, G1A U2G G6A A70U C71U is higher in “yeast fitness (ln)” value: -0.263 for the first, -0.0851 for the second.

Going from G1A U2G C46U to U2C G6A A43C C46U C66U A69G A70U, the “yeast fitness (ln)” value falls from -0.0473 to -0.3.

Compared with G1A G6U A43C C46U C66A A69G A70U C71U, G1A U2G C66U A69G A70G C71U is higher in “yeast fitness (ln)” value: -0.301 for the first, -0.165 for the second.

Compared with G6U A70U C71U, G1A G6U A43C C66U A70U C71U is lower in “yeast fitness (ln)” value: -0.14 for the first, -0.38 for the second.

Compared with U2G G6A C46U A70G, G6U A43C A69G is lower in “yeast fitness (ln)” value: -0.0796 for the first, -0.328 for the second.

First: G6A C27U C46U C66A A70G C71U
Second: G1A C27U A43C C46U C66U A70G C71U
The “yeast fitness (ln)” value of the first is higher: -0.252 for the first, -0.299 for the second.

First: G1A U2G C66U C71U
Second: U2C G6A A43C A69G A70U
The “yeast fitness (ln)” value of the first is lower: -0.201 for the first, -0.0661 for the second.

Compared with C27U A43C C66A A69G A70U, U2C G6A A43C C46U A69G C71U is higher in “yeast fitness (ln)” value: -0.289 for the first, -0.0945 for the second.

Going from G1A U2G G6U C27U C71U to G1A G6U C46U A70U C71U, the “yeast fitness (ln)” value rises from -0.358 to -0.185.

Going from G6U C27U C46U C66U A70G C71U to U2G G6A A43C A69G A70U C71U, the “yeast fitness (ln)” value falls from -0.245 to -0.364.

Going from G6A C27U A43C to G1A C27U C46U C66U A70U C71U, the “yeast fitness (ln)” value falls from -0.131 to -0.283.

Going from G1A G6U C27U C66U A69G A70G to U2C G6U C27U C66U A70U, the “yeast fitness (ln)” value rises from -0.47 to -0.194.

Compared with G1A U2G G6U C27U A43C C46U C66U A69G A70U C71U, G1A C27U A43C C46U A69G is higher in “yeast fitness (ln)” value: -0.434 for the first, -0.116 for the second.

Compared with U2G G6A A43C C66U A69G A70G, U2C C27U C46U C66A A69G A70G is higher in “yeast fitness (ln)” value: -0.257 for the first, -0.227 for the second.

Compared with G6A A69G A70U, A43C C66A A69G C71U is lower in “yeast fitness (ln)” value: -0.082 for the first, -0.226 for the second.

First: G1A U2G C27U C66A A69G A70U C71U
Second: G6A C66U
The “yeast fitness (ln)” value of the first is lower: -0.342 for the first, -0.0046 for the second.

Going from U2G G6U C27U A43C C66U A70U to G1A C27U A43C C46U C66U A69G A70U C71U, the “yeast fitness (ln)” value falls from -0.219 to -0.448.

Going from G1A G6A C27U C46U A70G C71U to G6U A43C C46U A70U, the “yeast fitness (ln)” value rises from -0.366 to -0.173.

Going from C46U A69G A70U to G1A G6U A43C C46U C66U A70U, the “yeast fitness (ln)” value falls from -0.0401 to -0.259.

Going from G1A G6U A43C C66A to G1A U2C G6U C46U C66U A70U C71U, the “yeast fitness (ln)” value falls from -0.19 to -0.203.

First: G1A G6U C46U C66U A69G A70U
Second: G1A U2C G6A C46U C66A A70U C71U
The “yeast fitness (ln)” value of the first is lower: -0.251 for the first, -0.102 for the second.

First: G1A U2G G6U C27U A43C A69G A70U C71U
Second: G1A U2G G6U C27U C66A C71U
The “yeast fitness (ln)” value of the first is lower: -0.494 for the first, -0.273 for the second.

Compared with G1A U2G G6A C27U A43C C46U A69G A70U, U2G G6A C27U C66U A69G is higher in “yeast fitness (ln)” value: -0.279 for the first, -0.193 for the second.

Going from U2G C27U C46U C66A A69G A70G to G1A U2G G6A C46U C66U A70U, the “yeast fitness (ln)” value falls from -0.163 to -0.251.

First: G1A G6U C27U A43C C46U C66U A69G A70G C71U
Second: G1A U2C A69G C71U
The “yeast fitness (ln)” value of the first is lower: -0.501 for the first, -0.17 for the second.

Compared with G1A G6U C66A A69G C71U, G1A U2G G6A A43C C46U A69G A70G C71U is lower in “yeast fitness (ln)” value: -0.032 for the first, -0.303 for the second.

Compared with U2G C46U C66U A69G A70U, U2G G6U C27U C46U A69G A70G is lower in “yeast fitness (ln)” value: -0.0704 for the first, -0.191 for the second.

With G6U A43C C46U C66A A69G C71U the “yeast fitness (ln)” value was -0.548.
